Source: ChEMBL document CHEMBL1240439, “Synthesis and docking studies of novel benzopyran-2-ones with anticancer activity” (2010)

Columns and labels:
Assay type in all cases: functional
SNB-19 = experiment: Cytotoxicity against human SNB19 cells assessed as cell growth at 10 uM after 48 hrs by sulforhodamine B assay; conditions: SNB-19, 48 h, read-out: Activity
[1] = Cytotoxicity against human leukemia cells after 48 hrs by sulforhodamine B assay; conditions: Leukemia cell
Procedure, shortened: (§1)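 Cells plated at 5000–40,000/well according to doubling time, then held 24 h at 37 °C, 5% CO2, with time-zero plates TCA-fixed. DMSO stocks (400× top concentration) were diluted in medium containing 50 μg/ml gentamycin, giving five 10-fold or ½-log concentrations. After 48 h, adherent cells were fixed in 10% TCA and suspension cells in 16% TCA (final), stained with 0.4% SRB, read at 515 nm. GI50, TGI and LC50 were calculated per cell line.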

NCI-H522 = experiment: Cytotoxicity against human NCI-H522 cells assessed as cell growth at 10 uM after 48 hrs by sulforhodamine B assay; conditions: NCI-H522, 48 h, read-out: Activity
RXF 393 = experiment: Cytotoxicity against human RXF393 cells assessed as cell growth at 10 uM after 48 hrs by sulforhodamine B assay; conditions: RXF 393, 48 h, read-out: Activity
A549 = experiment: Cytotoxicity against human A549 cells assessed as cell growth at 10 uM after 48 hrs by sulforhodamine B assay; conditions: A549, 48 h, read-out: Activity
OVCAR-8 = experiment: Cytotoxicity against human OVCAR8 cells assessed as cell growth at 10 uM after 48 hrs by sulforhodamine B assay; conditions: OVCAR-8, 48 h, read-out: Activity
SK-MEL-2 = experiment: Cytotoxicity against human SK-MEL-2 cells assessed as cell growth at 10 uM after 48 hrs by sulforhodamine B assay; conditions: SK-MEL-2, 48 h, read-out: Activity
[2] = Cytotoxicity against human ovarian cancer cells after 48 hrs by sulforhodamine B assay; conditions: Cancer cell lines; procedure, shortened: as §1
786-0 = experiment: Cytotoxicity against human 786-0 cells assessed as cell growth at 10 uM after 48 hrs by sulforhodamine B assay; conditions: 786-0, 48 h, read-out: Activity
TK-10 = experiment: Cytotoxicity against human TK10 cells assessed as cell growth at 10 uM after 48 hrs by sulforhodamine B assay; conditions: TK-10, 48 h, read-out: Activity
OVCAR-3 = experiment: Cytotoxicity against human OVCAR-3 cells assessed as cell growth at 10 uM after 48 hrs by sulforhodamine B assay; conditions: OVCAR-3, 48 h, read-out: Activity
[3] = Cytotoxicity against human breast cancer cells after 48 hrs by sulforhodamine B assay; conditions: Cancer cell lines; procedure, shortened: as §1
HL-60(TB) = experiment: Cytotoxicity against human HL-60(TB) cells assessed as cell growth at 10 uM after 48 hrs by sulforhodamine B assay; conditions: HL-60, 48 h, read-out: Activity
MOLT-4 = experiment: Cytotoxicity against human MOLT4 cells assessed as cell growth at 10 uM after 48 hrs by sulforhodamine B assay; conditions: MOLT-4, 48 h, read-out: Activity
HT-29 = experiment: Cytotoxicity against human HT-29 cells assessed as cell growth at 10 uM after 48 hrs by sulforhodamine B assay; conditions: HT-29, 48 h, read-out: Activity
K562 = experiment: Cytotoxicity against human K562 cells assessed as cell growth at 10 uM after 48 hrs by sulforhodamine B assay; conditions: K562, 48 h, read-out: Activity
SF-268 = experiment: Cytotoxicity against human SF268 cells assessed as cell growth at 10 uM after 48 hrs by sulforhodamine B assay; conditions: SF-268, 48 h, read-out: Activity
[4] = Cytotoxicity against human Hs 578T cells assessed as cell growth at 10 uM after 48 hrs by sulforhodamine B assay; conditions: read-out: Activity
EKVX = experiment: Cytotoxicity against human EKVX cells assessed as cell growth at 10 uM after 48 hrs by sulforhodamine B assay; conditions: read-out: Activity
NCI-H226 = experiment: Cytotoxicity against human NCI-H226 cells assessed as cell growth at 10 uM after 48 hrs by sulforhodamine B assay; conditions: NCI-H226, 48 h, read-out: Activity
LOX IMVI [5] = experiment: Cytotoxicity against human LOXIMVI cells after 48 hrs by sulforhodamine B assay
Procedure, shortened: (§2)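 Cells were plated at 5000–40,000/well according to doubling time and preincubated 24 h at 37 °C, 5% CO2. Time-zero plates were TCA-fixed. DMSO stocks were diluted in medium with gentamycin to five concentrations (10-fold or ½ log series) plus control, then incubated 48 h. Adherent cells were fixed with cold TCA (suspension cells with 16% final), stained with SRB, and read at 515 nm. GI50, TGI and LC50 were calculated per line.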

SK-OV-3 = experiment: Cytotoxicity against human SKOV3 cells assessed as cell growth at 10 uM after 48 hrs by sulforhodamine B assay; conditions: SK-OV-3, 48 h, read-out: Activity
CCRF-CEM = experiment: Cytotoxicity against human CCRF-CEM cells after 48 hrs by sulforhodamine B assay; procedure, shortened: as §2
OVCAR-4 = experiment: Cytotoxicity against human OVCAR4 cells after 48 hrs by sulforhodamine B assay; conditions: OVCAR-4, 48 h; procedure, shortened: as §2
[6] = Cytotoxicity against human renal cancer cells after 48 hrs by sulforhodamine B assay; conditions: Cancer cell lines; procedure, shortened: as §1
COLO 205 = experiment: Cytotoxicity against human COLO205 cells assessed as cell growth at 10 uM after 48 hrs by sulforhodamine B assay; conditions: COLO 205, 48 h, read-out: Activity
A498 = experiment: Cytotoxicity against human A498 cells assessed as cell growth at 10 uM after 48 hrs by sulforhodamine B assay; conditions: A498, 48 h
[7] = Cytotoxicity against human colon cancer cells after 48 hrs by sulforhodamine B assay; conditions: Cancer cell lines; procedure, shortened: as §1
LOX IMVI [8] = experiment: Cytotoxicity against human LOXIMVI cells assessed as cell growth at 10 uM after 48 hrs by sulforhodamine B assay; conditions: read-out: Activity
SF-539 = experiment: Cytotoxicity against human SF539 cells assessed as cell growth at 10 uM after 48 hrs by sulforhodamine B assay; conditions: SF-539, 48 h, read-out: Activity
SK-MEL-28 = experiment: Cytotoxicity against human SK-MEL-28 cells assessed as cell growth at 10 uM after 48 hrs by sulforhodamine B assay; conditions: SK-MEL-28, 48 h, read-out: Activity
SW-620 = experiment: Cytotoxicity against human SW620 cells assessed as cell growth at 10 uM after 48 hrs by sulforhodamine B assay; conditions: SW-620, 48 h, read-out: Activity
[9] = Cytotoxicity against human lung cancer cells after 48 hrs by sulforhodamine B assay; conditions: Cancer cell lines; procedure, shortened: as §1
[10] = read-out: LC50 (the source's name)

SMILES: Cc1cc(=O)n(C(=O)COc2ccc3c(-c4ccccc4)cc(=O)oc3c2C)[nH]1
- growth at 10 µM (SNB-19): 33.6%
- GI50 [1]: 3.44 µM
- TGI [1]: 50.8 µM
- CC50 [1, 10]: 94 µM
- growth at 10 µM (NCI-H522): -39.2%
- growth at 10 µM (RXF 393): -37%
- growth at 10 µM (A549): 0.69%
- growth at 10 µM (OVCAR-8): -30.5%
- growth at 10 µM (SK-MEL-2): -12.2%
- GI50 [2]: 8.53 µM
- TGI [2]: 28.7 µM
- CC50 [2, 10]: 52 µM
- growth at 10 µM (786-0): -58.8%
- growth at 10 µM (TK-10): -33.4%
- growth at 10 µM (OVCAR-3): -61.1%
- GI50 [3]: 4.23 µM
- TGI [3]: 33.7 µM
- CC50 [3, 10]: 87.5 µM
- growth at 10 µM (HL-60(TB)): -66.6%
- growth at 10 µM (MOLT-4): 22.7%
- growth at 10 µM (HT-29): -44.2%
- growth at 10 µM (K562): -24.1%
- growth at 10 µM (SF-268): 2.94%
- growth at 10 µM [4]: -4.17%
- growth at 10 µM (EKVX): -33.6%
- growth at 10 µM (NCI-H226): 0.36%
- GI50 (LOX IMVI [5]): 1.99 µM
- TGI (LOX IMVI [5]): 3.88 µM
- growth at 10 µM (SK-OV-3): 15.9%
- GI50 (CCRF-CEM): < 0.04 µM
- TGI (CCRF-CEM): 0.57 µM
- GI50 (OVCAR-4): 1.95 µM
- TGI (OVCAR-4): 4.73 µM
- GI50 [6]: 10.7 µM
- TGI [6]: 21.4 µM
- CC50 [6, 10]: 55.2 µM
- growth at 10 µM (COLO 205): 6.21%
- TGI (A498): 3.76 µM
- growth at 10 µM (A498; read-out: Activity): -3.79%
- GI50 [7]: 8.98 µM
- TGI [7]: 32.6 µM
- CC50 [7, 10]: 64.5 µM
- growth at 10 µM (LOX IMVI [8]): -61.8%
- growth at 10 µM (SF-539): -78.2%
- growth at 10 µM (SK-MEL-28): -47.2%
- growth at 10 µM (SW-620): -65.9%
- GI50 [9]: 3.69 µM
- TGI [9]: 37.4 µM
- CC50 [9, 10]: 65.1 µM
